Data on seven compounds can be found in PMC4792293 (RSC advances, 2015).

Assay [1] addresses T1, α-Glucosidase (EC 3.2.1.20) from Saccharomyces cerevisiae (Saccharomyces cerevisiae, UniProt P53341). The experiment in a line: α-glucosidase inhibitory assay. The class given is biochemical.
In assay [2] the target is T1, α-Glucosidase (EC 3.2.1.20) from Saccharomyces cerevisiae. The experiment in a line: Kinetics of α-glucosidase inhibition. Format: biochemical. The conditions noted are these: Lineweaver-Burk plots, ligand 2 – 250 μM. Summed up:
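Two inhibitor concentrations within 2–250 μM were tested against p-nitrophenyl-α-D-glucopyranoside at 1–1000 μM in 50 mM phosphate, pH 6.8. Enzyme and inhibitor were pre-incubated for 30 min, at room temperature per the methods but at 37 °C per the figure legend. Substrate was then added, reacted 60 s at room temperature and read at 405 nm. Inhibition type was assigned from double-reciprocal plots.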

The target in assay [3] is T2, α-glucosidase (Saccharomyces cerevisiae, UniProt P53341). The experiment in a line: Isothermal titration calorimetry. The class given is binding. The conditions noted are these: for ITC titration peaks: ligand concentrations 1 – 4 mM; for binding constants (Ka) / ΔG / Ka / ΔH / ΔS / N [GCGs/α-glucosidase] (ligand:enzyme ratio): ITC. A digest of the protocol: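 Test compound (1–4 mM) was titrated into α-glucosidase (0.026–0.031 mM) in the cell, both in 100 mM phosphate, pH 7.0, and degassed 20 min under vacuum. Titration used 17 injections at 240 s intervals, 25 °C, with stirring at 310 rpm. Blanks were buffer into buffer and compound into buffer. Data were fit by nonlinear regression to a single-site binding model.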
For orientation: In ITC the heat of successive injections is recorded.

In assay [4] the target is T2, α-glucosidase. The experiment in a line: Circular dichroism. The class given is binding. The conditions noted are these: α-glucosidase 2 μM; for β-Turns %: control 14.3; for β-Fold %: control 21.9; for Unordered %: control 26.9; for α-Helix %: control 36.3. A digest of the protocol:
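Far-UV CD spectra (190–240 nm) at 25 °C. Yeast α-glucosidase at 2 μM was co-incubated with test compound at 0–80 μM for 20 min at 37 °C in 0.1 M sodium phosphate, pH 6.8, in a 1.0 mm path-length cell. Spectra were blank-subtracted against buffer, noise-reduced and smoothed. Secondary-structure fractions were estimated with the DichroWeb server.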

Assay [5] has as its system α-glucosidase. The conditions noted are these: cited from earlier work.
The mark [6] stands for this setting: yeast α-glucosidase, pNPG, pH 6.9, 25 °C, mean ± S.D. from three independent experiments.

Read-outs that look alike come from different tables or passages of the source.

T2 sequence (P53341 whole entry): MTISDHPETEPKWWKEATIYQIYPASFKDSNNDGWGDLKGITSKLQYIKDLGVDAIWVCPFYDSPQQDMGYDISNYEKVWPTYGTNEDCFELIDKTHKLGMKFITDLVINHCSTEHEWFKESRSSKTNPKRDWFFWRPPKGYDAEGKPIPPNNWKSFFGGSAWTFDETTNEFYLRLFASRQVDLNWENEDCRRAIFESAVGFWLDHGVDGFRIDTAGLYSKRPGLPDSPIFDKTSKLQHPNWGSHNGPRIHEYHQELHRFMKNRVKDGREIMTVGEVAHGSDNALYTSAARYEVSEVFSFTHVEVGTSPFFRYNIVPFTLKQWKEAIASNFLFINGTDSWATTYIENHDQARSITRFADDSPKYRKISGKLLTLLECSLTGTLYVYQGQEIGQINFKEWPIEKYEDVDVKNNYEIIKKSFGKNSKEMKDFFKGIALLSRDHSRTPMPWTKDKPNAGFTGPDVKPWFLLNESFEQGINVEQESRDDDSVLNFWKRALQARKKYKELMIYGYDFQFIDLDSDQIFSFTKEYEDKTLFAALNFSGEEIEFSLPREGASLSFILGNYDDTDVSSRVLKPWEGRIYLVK
T1 sequence (P53341 whole entry): as above

Consider `O=C(OC[C@H]1OC[C@H](OC(=O)c2cc(O)c(O)c(O)c2)[C@@H](O)[C@@H]1O)c1cc(O)c(O)c(O)c1` [ginnalin A], for which the IC50 – broadly, the midpoint of a concentration-inhibition curve – in assay [1] is 216 ± 3.19 µM. For the same compound, in assay [2], the Type of inhibition result was “noncompetitive”. Further, the ITC titration peaks entry on α-glucosidase [3] is “too weak to yield thermodynamic parameters”. At α-glucosidase [4] (ligand 40 μM), the β-Turns % stood at 11.5%, the β-Fold % came out at 22.7%, the Unordered % is 27.8% and the α-Helix % is on record as 37.8%. Moreover, on α-glucosidase [4] (ligand 80 μM), the β-Turns % was 15.8%, the β-Fold % amounted to 22.5%, the Unordered % stood at 27.7% and the α-Helix % is given as 33.5%.
Turning to `C[C@H]1O[C@H](O[C@H]2[C@H](O)[C@@H](O)[C@@H](O[C@H]3[C@H](O)[C@@H](O)C(O)O[C@@H]3CO)O[C@@H]2CO)[C@H](O)[C@@H](O)[C@@H]1N[C@H]1C=C(CO)[C@@H](O)[C@H](O)[C@H]1O` (stereo partly shown) [acarbose], the Type of inhibition entry with α-glucosidase [5] (positive control) was “competitive inhibitor”.
On to `O=C(OC[C@H]1OC[C@H](O)[C@@H](O)[C@@H]1O)c1cc(O)c(O)c(O)c1` [ginnalin B], for which, in assay [1], the IC50 is more than 1000 µM. Further, at α-glucosidase [3], the ITC titration peaks entry is recorded as “too weak to yield thermodynamic parameters”.
As to `O=C(OC[C@H]1O[C@@H](OC(=O)c2cc(O)c(O)c(O)c2)[C@H](OC(=O)c2cc(O)c(O)c(O)c2)[C@@H](OC(=O)c2cc(O)c(O)c(O)c2)[C@@H]1OC(=O)c1cc(O)c(O)c(O)c1)c1cc(O)c(O)c(O)c1` [PGG, pentagalloyl glucose], in the assay on α-glucosidase [5], the Type of inhibition entry is reported as “noncompetitive α-glucosidase inhibitor”.
In turn, maplexin F displayed an IC50 in assay [1] (setting [6]) of 13.7 ± 0.87 µM. In assay [2], the Type of inhibition entry is given as “noncompetitive”. In addition, at α-glucosidase [3], the “binding constants (Ka)” value turned out to be 28500 mol⁻¹ and the ΔG is -6.09 kcal/mol. At α-glucosidase [3] (25 °C, phosphate buffer pH 7.0), the Ka was 2.85 10^4 mol^−1, the ΔG was -1.46 kcal/mol, the ΔH is -2.452 kcal/mol and the ΔS came out at 14.06 J mol^−1 K^−1. Further, on α-glucosidase [3] (25 °C, phosphate buffer pH 7.0, listed as MF), the “N [GCGs/α-glucosidase] (ligand:enzyme ratio)” value was determined as 1.01. At α-glucosidase [4] (ligand 20 μM), this compound had a β-Turns % of 15.6%, a β-Fold % of 24.7%, an Unordered % of 28.4% and a α-Helix % of 30.7%. In addition, on α-glucosidase [4] (ligand 40 μM), the β-Turns % came to 16.6%, the β-Fold % was 22.7%, the Unordered % stood at 28.9% and the α-Helix % is 31.2%.
`O=C(O[C@H]1CO[C@H](CO)[C@@H](O)[C@@H]1O)c1cc(O)c(O)c(O)c1` [ginnalin C] yielded an IC50 in assay [1] of more than 1000 µM. The ITC titration peaks entry on α-glucosidase [3] is reported as “too weak to yield thermodynamic parameters”.
For `O=C(OC[C@H]1OC[C@H](OC(=O)c2cc(O)c(O)c(O)c2)[C@@H](OC(=O)c2cc(O)c(O)c(O)c2)[C@@H]1OC(=O)c1cc(O)c(O)c(O)c1)c1cc(O)c(O)c(O)c1` [maplexin J], half-maximal inhibition in assay [1] (setting [6]) (IC50) required 4.27 ± 0.13 µM. Further, the “potency relative to maplexins E and F” value in assay [1] (α-glucosidase inhibition) was “three times more potent than maplexins E and F”. Moreover, in assay [2], the Type of inhibition entry is listed as “noncompetitive”. For the same compound, on α-glucosidase [3], the “binding constants (Ka)” value turned out to be 42200 mol⁻¹ and the ΔG was -6.31 kcal/mol. Moreover, at α-glucosidase [3] (25 °C, phosphate buffer pH 7.0), the Ka is listed as 4.22 10^4 mol^−1, the ΔG is -1.51 kcal/mol, the ΔH is -6.016 kcal/mol and the ΔS is recorded as 63.31 J mol^−1 K^−1. The “N [GCGs/α-glucosidase] (ligand:enzyme ratio)” value on α-glucosidase [3] (25 °C, phosphate buffer pH 7.0, listed as MJ) amounted to 1.01. At α-glucosidase [4] (ligand 20 μM), this compound showed a β-Turns % of 20.4%, a β-Fold % of 21.1%, an Unordered % of 26.4% and a α-Helix % of 31.8%. On α-glucosidase [4] (ligand 40 μM), this compound returned a β-Turns % of 19.1%, a β-Fold % of 24.4%, an Unordered % of 25.3% and a α-Helix % of 30.7%.
